Test results taken from paper PMC3873039 (Anti-Cancer Agents in Medicinal Chemistry, 2013).
pEC50, pIC50: −log10 of the molar value.

Legend:
[1] = test system: non-tumor cord blood (CD34+) cells; test: CellTiter-Glo luminescent cell viability assay; type: cell-based; details: 24 h; for pIC50: read-out: IC50 (50% inhibition of cellular proliferation), CD34+ non-tumour control cells, 24 h treatment; for The lowest dose of polyphenols at which there was a significant inhibition of cell proliferation compared to the vehicle control: CD34+ non-tumour control cells, doses 0, 2, 10, 50, 250, 500 µM, p<0.05
How it was run: (§1)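 Cells grown in RPMI 1640 with 10% FBS, 1.5 mM L-glutamine and penicillin/streptomycin at 37 °C, 5% CO2. Seeded at 2.5 x 10³ cells/well and exposed 24 h to ethanol-dissolved test compound (0, 2, 10, 50, 250, 500 µM) with 0.1% ethanol vehicle. ATP luminescence normalized to vehicle (100%). IC50 taken from linear regression. Lowest significant dose set by one-way ANOVA/Tukey, p<0.05. Triplicates, three independent experiments.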

non-tumor cells (CD34+) [2] = test: NucView caspase 3 activity assay by flow cytometry; type: cell-based; details: 24 h; for pEC50: read-out: AP50 (50% induction of apoptosis), Caspase 3 activity assay (C3); for The lowest dose of polyphenols at which there was a significant induction of apoptosis compared to the vehicle control: CD34+ non-tumour control cells, caspase 3 activity, p<0.05
K562 [3] = test: Hoechst 33342 nuclear morphological analysis of apoptosis; type: cell-based; details: Homo sapiens, K562, 24 h, read-out: AP50 (50% induction of apoptosis), Hoechst 33342 staining (Hoe)
How it was run: (§2)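 Seeded at 0.5 x 10⁶ cells/well in 12-well plates and treated 24 h. Cells were pelleted (400 g, 5 min, 4 °C), washed in PBS, fixed in 4% paraformaldehyde, cytospun, air-dried, then stained with 10 μg/ml Hoechst 33342 for 10 min in the dark. Fluorescence microscopy: 200 cells counted, scored by condensed/intense nuclei, shrinkage, blebbing and apoptotic bodies. % apoptotic nuclei calculated. AP50 = concentration giving 50% apoptotic cells.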

non-tumor cells (CD34+) [4] = test: Hoechst 33342 nuclear morphological analysis of apoptosis; type: cell-based; details: 24 h, read-out: AP50 (50% induction of apoptosis), Hoechst 33342 staining (Hoe)
How it was run: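 CD34+ cells treated 24 h across the IC25–IC50 range, then pelleted (400 g, 4 °C) and fixed in 4% paraformaldehyde/PBS. Cytospins were air-dried and stained with 10 μg/ml Hoechst 33342 for 10 min in the dark, then viewed by fluorescence microscopy. 200 cells were scored per sample as % apoptotic nuclei (shrinkage, blebbing, chromatin condensation, apoptotic bodies). AP50 = concentration giving 50% apoptosis.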

THP-1 [5] = test: NucView caspase 3 activity assay by flow cytometry; type: cell-based, human; details: for pEC50: Homo sapiens, THP-1, 24 h, read-out: AP50 (50% induction of apoptosis), Caspase 3 activity assay (C3); for The lowest dose of polyphenols at which there was a significant induction of apoptosis compared to the vehicle control: THP-1, caspase 3 activity, 24 h, p<0.05
How it was run: (§3)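 Seeded at 0.5 x 10⁶ cells/well and treated 24 h, with series of 0–50 or 0–250 µM depending on compound. Normalized to vehicle (0% apoptosis). Mean ± STD, three independent experiments in triplicate. One-way ANOVA/Tukey, p<0.05. AP50 = concentration giving 50% apoptotic cells.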

CCRF-CEM [6] = test: Cell cycle analysis, propidium iodide flow cytometry; type: cell-based, human; details: IC50 dose, 24 h; for Percentage of cells in G0/G1 phase of cell cycle (significant accumulation): vehicle control G0/G1 = 41.9%
How it was run: (§4)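 Seeded at 0.5 x 10^6 cells per well in 12-well plates and treated 24 h at the IC50 concentration of each test compound from CellTiter-Glo. Cells were pelleted (400 g, 5 min), PBS-washed and fixed in 80% ethanol overnight at -20 °C. Staining used 50 µg/mL PI plus RNase overnight at 4 °C.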

THP-1 [7] = test: Hoechst 33342 nuclear morphological analysis of apoptosis; type: cell-based; details: Homo sapiens, THP-1, 24 h, read-out: AP50 (50% induction of apoptosis), Hoechst 33342 staining (Hoe)
How it was run: as §2

JURKAT [8] = test: NucView caspase 3 activity assay by flow cytometry; type: cell-based, human; details: 24 h; for pEC50: Homo sapiens, Jurkat, read-out: AP50 (50% induction of apoptosis), Caspase 3 activity assay (C3); for The lowest dose of polyphenols at which there was a significant induction of apoptosis compared to the vehicle control: JURKAT, caspase 3 activity, p<0.05
How it was run: as §3

CCRF-CEM [9] = test: Hoechst 33342 nuclear morphological analysis of apoptosis; type: cell-based; details: Homo sapiens, 24 h, read-out: AP50 (50% induction of apoptosis), Hoechst 33342 staining (Hoe)
How it was run: as §2

K562 [10] = test: CellTiter-Glo luminescent cell viability assay; type: cell-based, human; details: K562, 24 h, doses 0, 2, 10, 50, 250, 500 µM, p<0.05
How it was run: as §1

KG1a [11] = test: Cell cycle analysis, propidium iodide flow cytometry; type: cell-based, human; details: IC50 dose, 24 h, vehicle control G0/G1 = 44.6%
How it was run: as §4

U937 [12] = test: NucView caspase 3 activity assay by flow cytometry; type: cell-based, human; details: for pEC50: Homo sapiens, U-937, 24 h, read-out: AP50 (50% induction of apoptosis), Caspase 3 activity assay (C3); for The lowest dose of polyphenols at which there was a significant induction of apoptosis compared to the vehicle control: U937, caspase 3 activity, 24 h, p<0.05
How it was run: as §3

CCRF-CEM [13] = test: CellTiter-Glo luminescent cell viability assay; type: cell-based, human; details: 24 h, doses 0, 2, 10, 50, 250, 500 µM, p<0.05
How it was run: as §1

JURKAT [14] = test: Hoechst 33342 nuclear morphological analysis of apoptosis; type: cell-based; details: Homo sapiens, 24 h, read-out: AP50 (50% induction of apoptosis), Hoechst 33342 staining (Hoe)
How it was run: as §2

MOLT-3 [15] = test: Cell cycle analysis, propidium iodide flow cytometry; type: cell-based, human; details: MOLT-3, IC50 dose, 24 h; for Percentage of cells in G0/G1 phase of cell cycle (significant accumulation): vehicle control G0/G1 = 64.5%
How it was run: as §4

U937 [16] = test: Hoechst 33342 nuclear morphological analysis of apoptosis; type: cell-based; details: Homo sapiens, U-937, 24 h, read-out: AP50 (50% induction of apoptosis), Hoechst 33342 staining (Hoe)
How it was run: as §2

KG1a [17] = test: as above; type: cell-based; details: Homo sapiens, KG-1a, 24 h, read-out: AP50 (50% induction of apoptosis), Hoechst 33342 staining (Hoe)
How it was run: as §2

KG1a [18] = test: CellTiter-Glo luminescent cell viability assay; type: cell-based, human; details: 24 h; for pIC50: Homo sapiens, KG-1a, read-out: IC50 (50% inhibition of cellular proliferation); for The lowest dose of polyphenols at which there was a significant inhibition of cell proliferation compared to the vehicle control: KG1a, doses 0, 2, 10, 50, 250, 500 µM, p<0.05
How it was run: as §1

MOLT-3 [19] = test: Hoechst 33342 nuclear morphological analysis of apoptosis; type: cell-based; details: Homo sapiens, MOLT-3, 24 h, read-out: AP50 (50% induction of apoptosis), Hoechst 33342 staining (Hoe)
How it was run: as §2

K562 [20] = test: Cell cycle analysis, propidium iodide flow cytometry; type: cell-based, human; details: K562, IC50 dose, 24 h; vehicle control G0/G1 = 53.7%
How it was run: as §4

[21] = test system: non-tumor progenitor cells (CD34+); test: Cell cycle analysis, propidium iodide flow cytometry; type: cell-based; details: 24 h, within the IC50 ranges used to treat the leukemic cell lines
HL60 = test: Hoechst 33342 nuclear morphological analysis of apoptosis; type: cell-based; details: Homo sapiens, HL-60, 24 h, read-out: AP50 (50% induction of apoptosis), Hoechst 33342 staining (Hoe)
How it was run: as §2

| SMILES | pIC50 [1] | The lowest dose of polyphenols at which there was a significant inhibition of cell proliferation compared to the vehicle control [1] [µM] | pEC50 (non-tumor cells (CD34+) [2]) | The lowest dose of polyphenols at which there was a significant induction of apoptosis compared to the vehicle control (non-tumor cells (CD34+) [2]) [µM] | pEC50 (K562 [3]) | pEC50 (non-tumor cells (CD34+) [4]) | pEC50 (THP-1 [5]) | The lowest dose of polyphenols at which there was a significant induction of apoptosis compared to the vehicle control (THP-1 [5]) [µM] | pEC50 (THP-1 [7]) | pEC50 (JURKAT [8]) | The lowest dose of polyphenols at which there was a significant induction of apoptosis compared to the vehicle control (JURKAT [8]) [µM] | pEC50 (CCRF-CEM [9]) | The lowest dose of polyphenols at which there was a significant inhibition of cell proliferation compared to the vehicle control (K562 [10]) [µM] | Percentage of cells in G0/G1 phase of cell cycle (significant accumulation) (KG1a [11]) | pEC50 (U937 [12]) | The lowest dose of polyphenols at which there was a significant induction of apoptosis compared to the vehicle control (U937 [12]) [µM] | The lowest dose of polyphenols at which there was a significant inhibition of cell proliferation compared to the vehicle control (CCRF-CEM [13]) [µM] | pEC50 (JURKAT [14]) | pEC50 (U937 [16]) | pEC50 (KG1a [17]) | other results |
| --- | --- | --- | --- | --- | --- | --- | --- | --- | --- | --- | --- | --- | --- | --- | --- | --- | --- | --- | --- | --- | --- |
| O=c1cc(-c2ccccc2)oc2cc(O)cc(O)c12 [Chrysin] | < 3.30 | 500 | < 3.60 | 250 | < 3.30 | < 3.30 | < 3.60 | 250 | < 3.30 | 4.40 | 50 | 4.40 | 250 | G0/G1 =50% | 3.82 | 50 | 50 | 4.52 | 4.49 | < 3.30 | Percentage of cells in G0/G1 phase of cell cycle (significant accumulation) (CCRF-CEM [6]): G0/G1 =49.4%; Percentage of cells in G0/G1 phase of cell cycle (significant accumulation) (MOLT-3 [15]): G0/G1 =69.3%; pIC50 (KG1a [18]): 3.47; The lowest dose of polyphenols at which there was a significant inhibition of cell proliferation compared to the vehicle control (KG1a [18]): 250 µM; pEC50 (MOLT-3 [19]): 4.42; Percentage of cells in G0/G1 phase of cell cycle (significant accumulation) (K562 [20]): G0/G1 =59%; Cell cycle arrest in non-tumour control cells [21]: No Arrest <250µM; pEC50 (HL60): 4.12 |
| Cc1cc(O)c2c(c1)C(=O)c1cc(O)cc(O)c1C2=O [Emodin] | ~3.82 | 50 | < 5.00 | 10 | < 3.30 | < 3.30 | 5.11 | 2 | 5.00 | 5.70 | 2 | < 3.30 | 2 | G0/G1 =52.9% | 5.40 | 2 | 2 | 5.05 | 4.57 | < 3.30 | Percentage of cells in G0/G1 phase of cell cycle (significant accumulation) (CCRF-CEM [6]): G0/G1 =50%; Percentage of cells in G0/G1 phase of cell cycle (significant accumulation) (MOLT-3 [15]): G0/G1 =70%; pIC50 (KG1a [18]): 4.82; The lowest dose of polyphenols at which there was a significant inhibition of cell proliferation compared to the vehicle control (KG1a [18]): 2 µM; pEC50 (MOLT-3 [19]): 5.05; Percentage of cells in G0/G1 phase of cell cycle (significant accumulation) (K562 [20]): G0/G1 =66%; Cell cycle arrest in non-tumour control cells [21]: No Arrest <50µM; pEC50 (HL60): 5.22 |
| O=c1c(O)c(-c2ccc(O)c(O)c2)oc2cc(O)cc(O)c12 [Quercetin] | < 3.30 | 250 | < 4.30 | 50 | 3.69 | < 3.30 | < 4.30 | 10 | < 3.30 | 4.72 | 2 | 4.30 | 2 | G0/G1=52% | 4.30 | 2 | 2 | 4.60 | 4.30 | 3.90 | Percentage of cells in S phase of cell cycle (significant accumulation) (CCRF-CEM [6]; vehicle control S = 47.2%): S = 51.4%; Percentage of cells in G2/M phase of cell cycle (significant accumulation) (MOLT-3 [15]; vehicle control G2/M = 7.5%): G2/M =19%; pIC50 (KG1a [18]): 3.81; The lowest dose of polyphenols at which there was a significant inhibition of cell proliferation compared to the vehicle control (KG1a [18]): 10 µM; pEC50 (MOLT-3 [19]): 4.30; Percentage of cells in G0/G1 phase of cell cycle (significant accumulation) (K562 [20]): G0/G1=60%; Cell cycle arrest in non-tumour control cells [21]: No Arrest <50µM; pEC50 (HL60): 4.30 |
